From ChEMBL document CHEMBL1126735, “Synthesis and biological evaluation of antiplatelet 2-aminochromones” (J Med Chem, 1993)

Columns and labels:
Type in all cases: functional, Canis lupus familiaris
Canis familiaris [1] = test: In vivo inhibitory effect on Cyclical flow reductions (CFR) induced by intracoronary platelet aggregation in stenosed Canine coronary arteries at iv dose of 30 ug/kg +3 ug/kg/min (n=4)
In short: (§1)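 Adult mongrel dogs (10-15 kg, either sex), sodium pentobarbital anesthesia (30 mg/kg iv), positive-pressure ventilation. Aortic pressure via femoral artery catheter. Drug given iv via femoral vein in saline as mesylate/bismesylate salt, bolus then constant infusion. Values mean ± SEM.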

Canis familiaris [2] = test: In vivo inhibitory effect on Cyclical flow reductions (CFR) induced by intracoronary platelet aggregation in stenosed Canine coronary arteries at iv dose of 1000 ug/kg +100 ug/kg/min (n=4); in short: as §1
Canis familiaris [3] = test: In vivo inhibitory effect on Cyclical flow reductions (CFR) induced by intracoronary platelet aggregation in stenosed Canine coronary arteries at iv dose of 100 ug/kg +10 ug/kg/min (n=10); in short: as §1
Canis familiaris [4] = test: In vivo inhibitory effect on Cyclical flow reductions (CFR) induced by intracoronary platelet aggregation in stenosed Canine coronary arteries at iv dose of 300 ug/kg +30 ug/kg/min (n=4); in short: as §1
Canis familiaris [5] = test: Time interval between the start of treatment and the first change in the CFR pattern of blood flow in the stenosed coronary artery at iv dose of 100 ug/kg +10 ug/kg/min (n=10)
In short: (§2)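 Stenosed circumflex coronary artery in pentobarbital-anesthetized open-chest mongrel dogs (10-15 kg), drug iv in saline (mesylate/bismesylate salt), bolus followed by constant infusion. Onset measured as the time from the start of drug treatment to the first change in the cyclic flow reduction pattern of coronary blood flow. Mean ± SEM.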

Canis familiaris [6] = test: Time interval between the start of treatment and the first change in the CFR pattern of blood flow in the stenosed coronary artery at iv dose of 1000 ug/kg +100 ug/kg/min (n=4); in short: as §2
Canis familiaris [7] = test: Time interval between the start of treatment and the first change in the CFR pattern of blood flow in the stenosed coronary artery at iv dose of 300 ug/kg +30 ug/kg/min (n=4); in short: as §2
Canis familiaris [8] = test: Time interval between the end of treatment and restoration of the CFR pattern of blood flow to control levels at iv dose of 300 ug/kg +30 ug/kg/min (n=4)
In short: (§3)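 Anesthetized open-chest mongrel dogs (10-15 kg) with partially obstructed circumflex coronary artery; iv bolus plus constant infusion of drug in saline as mesylate/bismesylate salt. Duration scored as the time from the end of drug treatment until the cyclic flow reduction pattern returns to control levels. Mean ± SEM.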

Canis familiaris [9] = test: Time interval between the end of treatment and restoration of the CFR pattern of blood flow to control levels at iv dose of 100 ug/kg +10 ug/kg/min (n=10); in short: as §3
Canis familiaris [10] = test: Time interval between the end of treatment and restoration of the CFR pattern of blood flow to control levels at iv dose of 1000 ug/kg +100 ug/kg/min (n=4); in short: as §3
Canis familiaris [11] = test: In vivo inhibitory effect on Cyclical flow reductions (CFR) induced by intracoronary platelet aggregation in stenosed Canine coronary arteries at iv dose of 300 ug/kg +30 ug/kg/min (n=2-4); in short: as §1
Canis familiaris [12] = test: Time interval between the start of treatment and the first change in the CFR pattern of blood flow in the stenosed coronary artery at iv dose of 300 ug/kg +30 ug/kg/min (n=2-4); in short: as §2
Canis familiaris [13] = test: Time interval between the start of treatment and the first change in the CFR pattern of blood flow in the stenosed coronary artery at iv dose of 300 ug/kg +30 ug/kg/min (n=3); in short: as §2
Canis familiaris [14] = test: In vivo inhibitory effect on Cyclical flow reductions (CFR) induced by intracoronary platelet aggregation in stenosed Canine coronary arteries at iv dose of 100 ug/kg +10 ug/kg/min (n=3); in short: as §1
Canis familiaris [15] = test: Time interval between the start of treatment and the first change in the CFR pattern of blood flow in the stenosed coronary artery at iv dose of 100 ug/kg +10 ug/kg/min (n=3); in short: as §2
Canis familiaris [16] = test: Time interval between the end of treatment and restoration of the CFR pattern of blood flow to control levels at iv dose of 100 ug/kg +10 ug/kg/min (n=3); in short: as §3
Canis familiaris [17] = test: In vivo inhibitory effect on Cyclical flow reductions (CFR) induced by intracoronary platelet aggregation in stenosed Canine coronary arteries at iv dose of 300 ug/kg +30 ug/kg/min (n=3); in short: as §1

| Compound | Rating (Canis familiaris [1]) | Rating (Canis familiaris [2]) | Rating (Canis familiaris [3]) | Rating (Canis familiaris [4]) | Time to onset (Canis familiaris [5]) [min] | Time to onset (Canis familiaris [6]) [min] | Time to onset (Canis familiaris [7]) [min] | Time to offset (Canis familiaris [8]) [min] | Time to offset (Canis familiaris [9]) [min] | Time to offset (Canis familiaris [10]) [min] | Rating (Canis familiaris [11]) | Time to onset (Canis familiaris [12]) [min] | Time to onset (Canis familiaris [13]) [min] | Rating (Canis familiaris [14]) | Time to onset (Canis familiaris [15]) [min] | Time to offset (Canis familiaris [16]) [min] | Rating (Canis familiaris [17]) |
| --- | --- | --- | --- | --- | --- | --- | --- | --- | --- | --- | --- | --- | --- | --- | --- | --- | --- |
| Cc1c(OCCN2CCN(C)CC2)ccc2c(=O)cc(N3CCOCC3)oc12 | 0 | 3 | 1.9 | 3 | 5 | 1 | 1 | 60 | 25 | 73 |  |  |  |  |  |  |  |
| Cc1c(OCCN2CCCCC2)ccc2c(=O)cc(N3CCOCC3)oc12 |  | 2.5 |  |  |  | 7 |  | 67 |  | 23 | 1.3 | 2 |  |  |  |  |  |
| Cc1c(OCCN2CCSCC2)ccc2c(=O)cc(N3CCOCC3)oc12 |  |  |  |  |  |  |  | 12 |  |  |  |  | 9 | 2 | 17 | 5.3 | 2.3 |
